Laboratory results published in ChEMBL document CHEMBL1148008, “Antimicrobial and cytotoxic activity of agelasine and agelasimine analogs” (Bioorg Med Chem, 2007).

What was measured:
[1] = Cytotoxicity against RPMI 8226/s cells; assay type: functional, cell-based; settings: Homo sapiens, RPMI8226/S
How it was run: (§1)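 Fluorometric microculture cytotoxicity assay (FMCA) read-out; IC50 values reported.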

U-937/GTB = test: Cytotoxicity against U937 GTB cells; assay type: functional, cell-based; settings: Homo sapiens; how it was run: as §1
[2] = Cytotoxicity against CEM/s cells; assay type: functional, cell-based; settings: Homo sapiens; how it was run: as §1
[3] = tested on: Mycobacterium tuberculosis; test: Antimicrobial activity against Mycobacterium tuberculosis after 20 hrs by broth microdilution method; assay type: functional
[4] = tested on: Bacteroides thetaiotaomicron; test: Antibacterial activity against Bacteroides thetaiotaomicron after 20 hrs by broth microdilution method; assay type: functional
Staphylococcus aureus = test: Antibacterial activity against Staphylococcus aureus ATCC 25923 after 20 hrs by broth microdilution method; assay type: functional; settings: ATCC 25923, 20 h
How it was run: (§2)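 Strains grown 24 h at 35 °C on tryptone-soya agar. Colonies suspended in saline to 0.5 McFarland, then diluted 1:10 in Mueller-Hinton broth (~10⁷ CFU/mL). Inoculum added to twofold dilutions in broth (final 0.125–32 µg/mL) in triplicate. Incubated aerobically at 35 °C for 20 h. MIC is the lowest concentration giving complete growth inhibition. Repeated at least once; gentamycin/streptomycin served as QC.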

[5] = tested on: Mycobacterium tuberculosis; test: Antimicrobial activity against Mycobacterium tuberculosis at 6.25 ug/mL after 20 hrs by broth microdilution method; assay type: functional
ACHN = test: Cytotoxicity against ACHN cells; assay type: functional, cell-based; settings: Homo sapiens; how it was run: as §1
Escherichia coli = test: Antibacterial activity against Escherichia coli ATCC 25922 after 20 hrs by broth microdilution method; assay type: functional; settings: ATCC 25922, 20 h; how it was run: as §2
Bacteroides fragilis = test: Antibacterial activity against Bacteroides fragilis after 20 hrs by broth microdilution method; assay type: functional
Pichia kudriavzevii = test: Antifungal activity against Candida krusei ATCC 6258; assay type: functional
Pseudomonas aeruginosa = test: Antibacterial activity against Pseudomonas aeruginosa after 20 hrs by broth microdilution method; assay type: functional
Enterococcus faecalis = test: Antimicrobial activity against Enterococcus faecalis after 20 hrs by broth microdilution method; assay type: functional
Streptococcus pyogenes = test: Antibacterial activity against Streptococcus pyogenes after 20 hrs by broth microdilution method; assay type: functional

Compound	IC50 [1]	IC50 (U-937/GTB)	IC50 [2]	MIC [3]	MIC [4]	MIC (Staphylococcus aureus)	inhibition at 6.25 µg/mL [5]	IC50 (ACHN)	MIC (Escherichia coli)	MIC (Bacteroides fragilis)	MIC (Pichia kudriavzevii)	MIC (Pseudomonas aeruginosa)	MIC (Enterococcus faecalis)	MIC (Streptococcus pyogenes)
CC(C)=CCC/C(C)=C\CC/C(C)=C/C[n+]1cn(C)c2nc[nH]/c(=N\OCc3ccccc3)c21	6.76 µM	7.55 µM	10 µM	3.13 µg/mL	4 µg/mL	8 µg/mL	99%	25.2 µM	12 µg/mL	4 µg/mL	–	–	–	–
CO/N=c1\[nH]cnc2c1[n+](C/C=C(\C)CC/C=C(\C)CCC=C(C)C)cn2C	1.24 µM	1.32 µM	1.16 µM	3.13 µg/mL	16 µg/mL	8 µg/mL	99%	40.4 µM	16 µg/mL	16 µg/mL	8 µg/mL	–	–	–
CO/N=c1\[nH]cnc2c1[n+](C/C=C(\C)CC/C=C(\C)CC/C=C(\C)CCC=C(C)C)cn2C	1.11 µM	1.42 µM	1.91 µM	–	8 µg/mL	4 µg/mL	–	7.38 µM	16 µg/mL	8 µg/mL	2 µg/mL	> 32 µg/mL	8 µg/mL	4 µg/mL
CO/N=c1\[nH]cnc2c1[n+](C/C=C(\C)CC/C=C(/C)CCC=C(C)C)cn2C	0.736 µM	1.4 µM	1.23 µM	3.13 µg/mL	16 µg/mL	6 µg/mL	98%	28.7 µM	16 µg/mL	32 µg/mL	–	–	–	–
CC(C)=CCC/C(C)=C/CC/C(C)=C/CC/C(C)=C/C[n+]1cn(C)c2nc[nH]/c(=N\OCc3ccccc3)c21	8.24 µM	6.79 µM	14 µM	3.13 µg/mL	16 µg/mL	6 µg/mL	99%	20.9 µM	> 32 µg/mL	8 µg/mL	1 µg/mL	–	–	–
